Screening data: PubChem, Broad Institute
Hits are enriched below; roughly 1.1% of the tested compounds scored in any of these assays.
CAL PDZ FP-1: CAL PDZ (human) peptide binding inhibition. Q9HD26. purified CAL PDZ, TMR-peptide fluorescence polarization, 1 h. inhibition, % at 24.9 µM. 300,000 tested, 0.92% active. AID 602252;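 active = mean inhibition of at least 30% with at least half of replicates also reaching 30%; inconclusive = no clear call, values can overlap the other calls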;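 note: 0% = DMSO neutral control and 100% = excess unlabeled competitor peptide PRC23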
Keap1-Nrf2 PPI: disrupts human Keap1 binding to Nrf2 peptide; Q14145; Keap1 Kelch-Nrf2 peptide fluorescence polarization, 1536-well; inhibition, % at 9.4 µM; 340,000 tested, 0.15% active; AID 504523; in the data active = inhibition above about 12%; inconclusive = no clear call, values can overlap the other calls; inactive = below about 7.3%;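 note: human Keap1 Kelch domain with fluorescein labeled Nrf2 9mer peptide probe; 0% = neutral control wells and 100% = peptide positive control; higher means more block of Keap1 binding to Nrf2 peptide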
Target sequence (Q14145 whole entry, looked up, the tested form may be a part): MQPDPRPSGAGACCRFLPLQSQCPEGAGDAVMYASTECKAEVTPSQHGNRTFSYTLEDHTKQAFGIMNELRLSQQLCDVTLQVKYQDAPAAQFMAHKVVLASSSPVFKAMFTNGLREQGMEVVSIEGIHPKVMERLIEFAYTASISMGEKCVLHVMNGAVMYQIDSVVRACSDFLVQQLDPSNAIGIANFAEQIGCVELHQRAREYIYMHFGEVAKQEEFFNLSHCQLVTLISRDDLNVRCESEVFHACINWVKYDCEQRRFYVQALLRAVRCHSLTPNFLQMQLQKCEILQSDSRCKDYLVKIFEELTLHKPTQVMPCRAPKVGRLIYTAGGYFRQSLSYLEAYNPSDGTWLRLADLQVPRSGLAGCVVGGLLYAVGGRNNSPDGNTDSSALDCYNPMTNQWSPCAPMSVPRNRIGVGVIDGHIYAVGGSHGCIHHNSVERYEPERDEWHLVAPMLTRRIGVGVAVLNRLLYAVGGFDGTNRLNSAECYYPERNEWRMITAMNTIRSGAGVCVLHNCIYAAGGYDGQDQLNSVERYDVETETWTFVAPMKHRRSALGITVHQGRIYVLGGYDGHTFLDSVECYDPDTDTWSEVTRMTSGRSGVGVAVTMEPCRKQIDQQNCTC
miR-122 sensor: inhibitors of miR-122 in Huh7 cells; activation (reporter increase), % at 12.5 µM; 340,000 tested, 0.3% active; AID 602342; Huh7 miR-122 Renilla luciferase sensor, 48 h; neutral wells = 0, positive control = 100;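 active = mean replicate activation score at least 90 and every replicate individually at or above 90; inconclusive = only one of the two criteria met; inactive = neither criterion met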;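 note: higher luciferase means less miR-122 activity so hits act as miR-122 inhibitors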
C-LANA FP: blocks KSHV LANA C-terminal domain binding to DNA; MBP-C-LANA/FAM-LBS DNA binding, fluorescence polarization; inhibition, % at 9 µM; 340,000 tested, 0.078% active; AID 504423;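 active = highest replicate inhibition at or above 60% at 9 µM, even if other replicates fall short; inactive = all replicates below 60% inhibition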;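 note: 0% = neutral control wells and 100% = 4 µM acridine orange control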
CAL PDZ FP-2: human CAL PDZ-peptide interaction inhibition | purified CAL PDZ, TMR-peptide fluorescence polarization, 1 h | inhibition, % at 20 µM | 330,000 tested, 0.02% active;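 active = highest replicate inhibition of at least 40%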;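 note: plate controls were DMSO neutral control wells for no effect and unlabeled competitor peptide control wells for full effect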
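Material: tagged CAL PDZ domain; buffer or medium: 25 mM sodium phosphate pH 7.4, 150 mM NaCl, TCEP, IgG, Thesit; compound dosing: single point, 20 µM; schedule: 1 h incubation at room temperature before polarization reading; measured by: FP readout, S and P plane fluorescence; read-out basis: percent inhibition from loss of millipolarization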
Keap1 TSA: binders of human Keap1 Kelch domain. AID 651823. Keap1 Kelch thermal shift, delta Tm; hits give high values. 400 tested, 8% active. shares compounds with Keap1-Nrf2 PPI. max delta Tm, degrees C; in the data active = max delta Tm above about 0.48 degrees C
Sypro dye melt: shifts Sypro Orange melt without protein, a false positive; AID 651858; delta Tm, degrees C (concentration not given with the values); Sypro Orange dye-only thermal melt, no protein, delta Tm; top dose 26 µM; shares compounds with Keap1-Nrf2 PPI; 140 tested, under 10 active;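 active = at highest dose tested, delta Tm positive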
The depositor's hits bear a star; i = inactive; ? = inconclusive; · = no result given; ! = not confirmed by another sample; [ ] = remark or other dose.

SMILES	CAL PDZ FP-1	Keap1-Nrf2 PPI	miR-122 sensor	C-LANA FP	CAL PDZ FP-2	Keap1 TSA	others
COCCN(C(=O)COC(=O)CCc1nc2ccccc2s1)c1c(N)n(Cc2ccccc2)c(=O)[nH]c1=O	-4	3	·	-1	-2	·
Oc1[nH]c2ccccc2c1N=Nc1ccccc1F	-1	21*	2	41	-2	-0.1
O=C(OCCN1C(=O)c2cccc3c(N4CCOCC4)ccc(c23)C1=O)c1ccc(Cl)cc1Cl	0	43*	·	63*	-2	-0.15	Sypro dye melt=-4.9
C/C(=N\NC(=O)c1ccncc1)c1cc2ccccc2oc1=O	-1	-6	·	-1	-1	·
C[C@@H]1CN([C@@H](C)CO)C(=O)c2cc(NC(=O)CCN3CCOCC3)ccc2O[C@@H]1CN(C)Cc1ccc2c(c1)OCO2	·	·	8[16.7 µM]	·	·	·
COC(=O)c1ccc(OC(=O)CN2C(=O)c3ccccc3C2=O)cc1	·	57*	0	25	-1	-0.1
O=C(NCC[C@@H]1CC[C@@H](NC(=O)C2CCCCC2)[C@H](CO)O1)Nc1ccc(Cl)cc1	·	·	5[16.7 µM]	·	·	·
CCOc1ccc(NS(=O)(=O)c2cc3c(cc2C)N(C)CCO3)cc1	0	-7	74	-1	0	·
C[C@H](CO)N1C[C@H](C)[C@@H](CN(C)S(C)(=O)=O)Oc2ccc(NC(=O)C3CC3)cc2CC1=O	·	·	6[16.7 µM]	·	·	·
COc1cc(NC(=O)CN(C)S(=O)(=O)c2cccs2)cc(OC)c1	-2	-2	·	1	-2	·
O=C(c1ccccc1)c1ccc(O)cc1O	7	59*	-2	103*	-1	-0.15
Cc1[nH]nc2c1C(CC(C)C)C(C#N)=C(N)O2 (configuration not stated)	·	46*	-6	28	-1	-0.17	Sypro dye melt=-33
O=C(Cc1ccc(S(=O)(=O)N2CCCC2)s1)Nc1nc2c(s1)CCCC2	-9	13*	2	10	·	-0.08	Sypro dye melt=-29
COc1ccc2noc3c2c1C(=O)c1ccccc1-3	1	106*	-9	130*	27	0.04	Sypro dye melt=6.2*
COC(=O)C(CC(=O)c1ccc(Br)cc1)n1nc(C)cc1C (configuration not stated)	0	-4	-5	0	0	·
O=C(CSC1=NNC(c2ccccn2)S1)Nc1cccc(Cl)c1 (configuration not stated)	·	19*	-6	12	-1	-0.17
C[C@@H]1CN([C@H](C)CO)C(=O)Cc2cc(NC(=O)Nc3cccc4ccccc34)ccc2O[C@H]1CN(C)Cc1ccncc1	·	·	9[16.7 µM]	·	·	·
COc1cc2c3nnc(-c4ccc(F)cc4)c-3cn(Cc3ccccc3)c2cc1OC	·	16*	-26	2	1	-0.16	Sypro dye melt=-26
C=CCOc1ccc(CNc2ccc(NC(=O)CC(C)C)cc2)cc1OC	-1	17*	·	1	0	-0.12
CCCNC(=O)C[C@@H]1CC[C@H]2[C@@H](COc3ccc(NC(=O)c4cccc(F)c4)cc3C(=O)N2C)O1	·	·	-5[16.7 µM]	·	·	·
O=C1C=CC(=O)c2c(O)c(N3CCN(CCOCCO)CC3)c(Br)c(O)c21	4	25*	·	10	7	0.08
CC(=O)c1ccc(OCc2cc(C(=O)N(C)Cc3cc(C)no3)no2)cc1	1	-7	-4	-1	0	·
COc1ccc(C(C)=NNc2ccc([N+](=O)[O-])cc2S(=O)(=O)Nc2ccccc2C(=O)O)c(OC)c1	0	32*	-3	14	0	3.3*	Sypro dye melt=-21
O=C(O)C[C@H]1c2cc(C(F)(F)F)ccc2S(=O)(=O)N1C1CCCC1	-2	0	6	-1	-1	·
Cn1nc(C(=O)NNC(=O)Cc2ccc(S(=O)(=O)N3CCOCC3)s2)c2ccccc2c1=O	·	32*	5	20	0	-0.18	Sypro dye melt=-28
SMILES	CAL PDZ FP-1	Keap1-Nrf2 PPI	miR-122 sensor	C-LANA FP	CAL PDZ FP-2	Keap1 TSA	others
Cc1sc2ncnc(Sc3ccccc3C(=O)O)c2c1C	2	1	·	0	0	·
COC(=O)c1cc(C)nc2c1c(C)nn2-c1ccccc1	·	44*	-7	20	-1	-0.15	Sypro dye melt=-28
N=c1c(C(=O)NC2CCCC2)cc2c(=O)n3ccccc3nc2n1Cc1ccccc1	-7	?	4	1	-2	0.03
CCCC#Cc1ccc2c(c1)O[C@H](CN(C)C(=O)Nc1ccc(OC)cc1)[C@@H](C)CN([C@@H](C)CO)S2(=O)=O	·	·	22[16.7 µM]	·	·	·
CN(C)CCNc1ccc2ncn3c4ccc(O)cc4c(=O)c1c23	-2	38*	·	114*	1	-0.13
O=C(NNS(=O)(=O)c1ccc(F)cc1)c1ccc(O)cc1	·	43*	-4	23	-1	-0.17
CCCCCCn1c(=O)[nH]c2nc3cc(N)c(C)cc3nc2c1=O	5	27*	·	49	0	0.59	Sypro dye melt=-21
CC1(C)CC(=O)C2=C(C1)OC1=C(C2)C(=O)CC(C)(C)C1	-2	21*	·	2	0	-0.1
O=C(Nc1cccc2ccccc12)C1CCN(C(=O)NCc2ccccc2)CC1	-2	1	-2	0	-3	·
C[C@@H]1CN([C@@H](C)CO)C(=O)c2cc(C#CCN(C)C)cnc2O[C@H]1CN(C)C(=O)c1cccc(F)c1	·	·	-6[16.7 µM]	·	·	·
CO[C@@H]1CN(C)C(=O)c2ccc(NC(=O)Nc3cccc(F)c3)cc2OC[C@@H](C)N(C(=O)C2CC2)C[C@@H]1C	·	·	13[16.7 µM]	·	·	·
CCOC(=O)N1CCC(N2C(=O)c3ccccc3C2Nc2ccc(C)cc2)CC1 (configuration not stated)	-8	4	·	2	1	·
COc1cccc(C2=CC(c3ccc(OC)c(OC)c3OC)n3nnnc3N2)c1 (configuration not stated)	1	1	0	-1	0	·
C[C@@H]1CN([C@@H](C)CO)C(=O)c2cccc(NC(=O)C3CC3)c2O[C@H]1CN(C)Cc1ccc(C(F)(F)F)cc1	·	·	64[16.7 µM]	·	·	·
CC(C)C1OC2(C)OC(=N)C1(C#N)C(C#N)(C#N)C2c1ccccc1 (configuration not stated)	0	21*	2	94*	-2	-0.06	Sypro dye melt=-31
COCCOC(=O)C1=C(C)NC2=C(C(=O)CC(C)(C)C2)C1c1cccnc1 (configuration not stated)	-3	1	-13	0	-1	·
Cc1ccc(N2CC(=O)Nc3c(sc4nc(C)cc(C)c34)C2=O)cc1	·	-5	-4	2	0	·
CCCNC(=O)Nc1ccc2c(c1)C(=O)N(C)C[C@H](OC)[C@H](C)CN(CC1CCCC1)[C@H](C)CO2	·	·	0[16.7 µM]	·	·	·
Nc1nonc1-n1nnc(C(=O)N/N=C/c2ccccn2)c1-c1ccccc1	4	-5	-1	-1	-2	·
O=c1[nH]c2cc(C(F)(F)F)ccc2n1-c1cc(C(F)(F)F)ccc1O	-2	15*	3	-4	0	0.03
CN1CCC2(CC1)C1CN(C)CC=C1C(C#N)=C(N)C2(C#N)C#N (configuration not stated)	0	14*!	2	40	0	-0.14
